# Results reported in ChEMBL document CHEMBL2417469, “Synthesis of novel analogs of 2-pyrazoline obtained from [(7-chloroquinolin-4-yl)amino]chalcones and hydrazine as potential antitumor and antimalarial agents” (Eur J Med Chem, 2013).
# Tests used:
# Format in all cases: functional
# [1] = system: Plasmodium falciparum; assay: Antimalarial activity against Plasmodium falciparum NF54 infected in human serum at 20 ug/ml after 48 hrs by fluorometric method
# Procedure, shortened: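 Asynchronous P. falciparum NF54 at 1.5–2% parasitemia, 5% hematocrit in RPMI with 10% human serum, exposed 48 h at 37 °C under 90% N2/5% CO2/5% O2 at the stated concentration; parasite DNA stained with ethidium bromide after proteinase K lysis; viability % = (Flu treated − medium)/(Flu untreated − medium) ×100; triplicate.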
# [2] = system: MDA-MB-468; assay: Cytotoxicity against human MDA-MB-468 cells after 48 hrs by SRB assay; details: MDA-MB-468, 48 h
# Procedure, shortened: (§1)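 NCI 60-cell-line screen. Cells preincubated 24 h at 37 °C, 5% CO2; time-zero plates TCA-fixed. Compounds dissolved in DMSO and tested at five concentrations (100, 10, 1.0, 0.1, 0.01 µM) for 48 h continuous exposure. Adherent cells fixed with cold TCA (10% final), then SRB stained; absorbance at 515 nm. GI50, TGI and LC50 calculated from growth relative to time-zero and untreated controls.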
# [3] = system: BT-549; assay: Cytotoxicity against human BT549 cells after 48 hrs by SRB assay; details: BT-549, 48 h; procedure, shortened: as §1
# [4] = system: T47D; assay: Cytotoxicity against human T47D cells after 48 hrs by SRB assay
# Procedure, shortened: (§2)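 NCI 60-cell screen. Cells grew 24 h (37 °C, 5% CO2) before compound was added. Compounds were in DMSO and diluted in medium with gentamicin, then tested at five levels (100, 10, 1.0, 0.1, 0.01 µM) with 48 h continuous exposure. Adherent cells were fixed with TCA (10% final) and stained with 0.4% SRB, absorbance read at 515 nm. A time-zero plate was included. LC50 is the concentration giving 50% loss of protein relative to time zero.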
# [5] = system: Hs-578T; assay: Cytotoxicity against human Hs578T cells after 48 hrs by SRB assay; procedure, shortened: as §1
# [6] = system: MDA-MB-231; assay: Cytotoxicity against human MDA-MB-231 cells after 48 hrs by SRB assay; details: MDA-MB-231, 48 h; procedure, shortened: as §1
# [7] = system: SN12C; assay: Cytotoxicity against human SN12C cells after 48 hrs by SRB assay; procedure, shortened: as §1
# [8] = system: CAKI-1; assay: Cytotoxicity against human Caki1 cells after 48 hrs by SRB assay; details: CAKI-1, 48 h; procedure, shortened: as §1
# [9] = system: ACHN; assay: Cytotoxicity against human ACHN cells after 48 hrs by SRB assay; details: for CC50: read-out: LC50 (the source's name); procedure, shortened: as §1
# [10] = system: NCI/ADR-RES; assay: Cytotoxicity against human NCI/ADR-RES cells after 48 hrs by SRB assay; details: for CC50: read-out: LC50 (the source's name); procedure, shortened: as §1
# [11] = system: IGROV-1; assay: Cytotoxicity against human IGROV1 cells after 48 hrs by SRB assay; details: IGROV-1, 48 h; procedure, shortened: as §1
# [12] = system: UACC-62; assay: Cytotoxicity against human UACC62 cells after 48 hrs by SRB assay; details: UACC-62, 48 h; for CC50: read-out: LC50 (the source's name); procedure, shortened: as §2
# [13] = system: UACC-257; assay: Cytotoxicity against human UACC257 cells after 48 hrs by SRB assay; details: UACC-257, 48 h; procedure, shortened: as §2
# [14] = system: SK-MEL-2; assay: Cytotoxicity against human SK-MEL-2 cells after 48 hrs by SRB assay; details: SK-MEL-2, 48 h; procedure, shortened: as §1
# [15] = system: MDA-MB-435; assay: Cytotoxicity against human MDA-MB-435 cells after 48 hrs by SRB assay; details: MDA-MB-435, 48 h; procedure, shortened: as §1
# [16] = system: LOX IMVI; assay: Cytotoxicity against human LOXIMVI cells after 48 hrs by SRB assay; procedure, shortened: as §1
# [17] = system: SNB-75; assay: Cytotoxicity against human SNB75 cells after 48 hrs by SRB assay; details: SNB-75, 48 h; procedure, shortened: as §2
# [18] = system: SF-539; assay: Cytotoxicity against human SF539 cells after 48 hrs by SRB assay; details: SF-539, 48 h; for CC50: read-out: LC50 (the source's name); procedure, shortened: as §1
# [19] = system: SF-295; assay: Cytotoxicity against human SF295 cells after 48 hrs by SRB assay; details: SF-295, 48 h; procedure, shortened: as §1
# [20] = system: SF-268; assay: Cytotoxicity against human SF268 cells after 48 hrs by SRB assay; details: SF-268, 48 h; procedure, shortened: as §1
# [21] = system: HCT-15; assay: Cytotoxicity against human HCT15 cells after 48 hrs by SRB assay; details: HCT-15, 48 h; procedure, shortened: as §1
# [22] = system: HT-29; assay: Cytotoxicity against human HT-29 cells after 48 hrs by SRB assay; details: HT-29, 48 h; procedure, shortened: as §1
# [23] = system: HCT-116; assay: Cytotoxicity against human HCT116 cells after 48 hrs by SRB assay; details: HCT-116, 48 h; procedure, shortened: as §1
# [24] = system: HCC 2998; assay: Cytotoxicity against human HCC2998 cells after 48 hrs by SRB assay; details: HCC 2998, 48 h; procedure, shortened: as §1
# [25] = system: NCI-H522; assay: Cytotoxicity against human NCI-H522 cells after 48 hrs by SRB assay; details: NCI-H522, 48 h; for CC50: read-out: LC50 (the source's name); procedure, shortened: as §1
# [26] = system: NCI-H226; assay: Cytotoxicity against human NCI-H226 cells after 48 hrs by SRB assay; details: NCI-H226, 48 h; procedure, shortened: as §1
# [27] = system: NCI-H23; assay: Cytotoxicity against human NCI-H23 cells after 48 hrs by SRB assay; details: NCI-H23, 48 h; for CC50: read-out: LC50 (the source's name); procedure, shortened: as §1
# [28] = system: HOP-92; assay: Cytotoxicity against human HOP92 cells after 48 hrs by SRB assay; details: HOP-92, 48 h; procedure, shortened: as §1
# [29] = system: HOP-62; assay: Cytotoxicity against human HOP62 cells after 48 hrs by SRB assay; details: HOP-62, 48 h; procedure, shortened: as §1
# [30] = system: SR; assay: Cytotoxicity against human SR cells after 48 hrs by SRB assay; procedure, shortened: as §2
# [31] = system: RPMI-8226; assay: Cytotoxicity against human RPMI8226 cells after 48 hrs by SRB assay; details: RPMI-8226, 48 h; procedure, shortened: as §1
# [32] = system: MOLT-4; assay: Cytotoxicity against human MOLT4 cells after 48 hrs by SRB assay; details: MOLT-4, 48 h; procedure, shortened: as §1
# [33] = system: CCRF-CEM; assay: Cytotoxicity against human CCRF-CEM cells after 48 hrs by SRB assay; procedure, shortened: as §1
# [34] = system: PC-3; assay: Cytotoxicity against human PC3 cells after 48 hrs by SRB assay; details: PC-3, 48 h; procedure, shortened: as §1
# [35] = system: TK-10; assay: Cytotoxicity against human TK10 cells after 48 hrs by SRB assay; details: TK-10, 48 h; procedure, shortened: as §2
compound,measurement,setting,value
O=CN1N=C(c2cccc(Nc3ccnc4cc(Cl)ccc34)c2)CC1c1ccccc1 (centres undefined),inhibition at 20 µg/mL,[1],0%
same,GI50,[2],220 nM
same,LC50,[2],> 100 µM
same,GI50,[3],210 nM
same,LC50 (50% net cell kill vs time zero),[3],30.9 µM
same,GI50,[4],340 nM
same,LC50 (concentration giving 50% cell kill relative to time zero),[4],> 100 µM
same,GI50,[5],290 nM
same,LC50 (50% net cell kill),[5],> 100 µM
same,GI50,[6],1150 nM
same,LC50 (concentration killing 50% of cells present at time zero),[6],> 100 µM
same,GI50,[7],630 nM
same,LC50 (50% net cell kill relative to time zero),[7],> 100 µM
same,GI50,[8],330 nM
same,LC50,[8],35.3 µM
same,GI50,[9],860 nM
same,CC50,[9],> 100 µM
same,GI50,[10],0.29 µM
same,CC50,[10],> 100 µM
same,GI50,[11],820 nM
same,LC50 (concentration killing 50% of cells relative to time zero),[11],> 100 µM
same,GI50,[12],530 nM
same,CC50,[12],> 100000 nM
same,GI50,[13],330 nM
same,LC50,[13],> 100 µM
same,GI50,[14],260 nM
same,LC50,[14],> 100 µM
same,GI50,[15],130 nM
same,LC50,[15],> 100 µM
same,GI50,[16],450 nM
same,LC50,[16],4.23 µM
same,GI50,[17],220 nM
same,LC50 (50% net cell kill),[17],> 100 µM
same,GI50,[18],310 nM
same,CC50,[18],35.7 µM
same,GI50,[19],370 nM
same,LC50,[19],41.2 µM
same,GI50,[20],1040 nM
same,LC50,[20],> 100 µM
same,GI50,[21],0.52 µM
same,LC50 (concentration killing 50% of cells relative to time zero),[21],> 100 µM
same,GI50,[22],320 nM
same,LC50,[22],4.32 µM
same,GI50,[23],390 nM
same,LC50,[23],4.75 µM
same,GI50,[24],1220 nM
same,LC50,[24],> 100 µM
same,GI50,[25],210 nM
same,CC50,[25],> 100000 nM
same,GI50,[26],6.91 µM
same,LC50 (50% lethal concentration),[26],> 100 µM
same,GI50,[27],610 nM
same,CC50,[27],> 100 µM
same,GI50,[28],210 nM
same,LC50 (concentration killing 50% of cells),[28],> 100 µM
same,GI50,[29],510 nM
same,LC50 (50% lethal concentration),[29],> 100 µM
same,GI50,[30],200 nM
same,LC50,[30],> 100 µM
same,GI50,[31],490 nM
same,LC50 (concentration killing 50% of cells),[31],> 100 µM
same,GI50,[32],390 nM
same,LC50,[32],> 100 µM
same,GI50,[33],370 nM
same,LC50 (concentration killing 50% of cells relative to time zero),[33],> 100 µM
COc1cccc2c1C(=O)c1c(O)c3c(c(O)c1C2=O)C[C@@](O)(C(=O)CO)C[C@@H]3O[C@H]1C[C@H](N)[C@H](O)[C@H](C)O1 [DOXORUBICIN],GI50,[2],50 nM
same,GI50,[3],230 nM
same,GI50,[4],60 nM
same,GI50,[5],330 nM
same,GI50,[6],510 nM
same,GI50,[34],320 nM
same,GI50,[35],180 nM
same,GI50,[7],70 nM
same,GI50,[8],950 nM
same,GI50,[9],80 nM
same,CC50,[9],100 µM
same,GI50,[10],7.16 µM
same,CC50,[10],100 µM
same,GI50,[11],170 nM
same,GI50,[12],120 nM
same,CC50,[12],740 nM
same,GI50,[13],140 nM
same,GI50,[15],250 nM
same,GI50,[16],70 nM
same,GI50,[17],70 nM
same,GI50,[18],120 nM
same,CC50,[18],27.2 µM
same,GI50,[19],100 nM
same,GI50,[20],100 nM
same,GI50,[21],6.46 µM
same,GI50,[22],120 nM
same,GI50,[23],80 nM
same,GI50,[24],260 nM
same,GI50,[25],30 nM
same,CC50,[25],2800 nM
same,GI50,[26],0.05 µM
same,GI50,[27],150 nM
same,CC50,[27],13.2 µM
same,GI50,[28],100 nM
same,GI50,[29],70 nM
same,GI50,[30],30 nM
same,GI50,[31],80 nM
same,GI50,[32],30 nM
same,GI50,[33],80 nM
